Data from ChEMBL document CHEMBL1144432, “New inhibitors of rabbit muscle triose-phosphate isomerase” (Bioorg Med Chem Lett, 2005).

Key:
[1] = biological target: T1, Triosephosphate isomerase (Oryctolagus cuniculus, UniProt P00939); experiment: Binding affinity against rabbit muscle triose-phosphate isomerase; design: species or system Muscle tissue
Procedure, shortened: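 Rabbit muscle TIM, converting G3P to DHAP, was coupled to a large excess of glycerol-3-phosphate dehydrogenase. NADH consumption was followed at 340 nm. The G3P level was estimated enzymatically with the same coupled system. The cuvette was preincubated 10 min at 25 C, and the reaction was started with G3P (0–250). Inhibitor was tested at 0–30 µM, with inhibition analysed on double-reciprocal plots against 1/[G3P].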

[2] = Binding affinity against class II fructose-bisphosphate aldolase
[3] = biological target: T1, Triosephosphate isomerase; experiment: Inhibitory concentration against rabbit muscle triose-phosphate isomerase; design: species or system Muscle tissue
[4] = Inhibitory concentration against class II fructose-bisphosphate aldolase

T1 sequence (P00939 whole entry): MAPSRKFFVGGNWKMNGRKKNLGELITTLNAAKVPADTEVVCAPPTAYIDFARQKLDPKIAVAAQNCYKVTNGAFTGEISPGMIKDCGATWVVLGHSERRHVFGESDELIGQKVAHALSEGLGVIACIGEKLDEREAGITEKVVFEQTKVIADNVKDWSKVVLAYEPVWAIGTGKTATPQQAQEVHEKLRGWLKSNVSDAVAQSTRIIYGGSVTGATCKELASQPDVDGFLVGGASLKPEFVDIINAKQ

Row | Structure (SMILES) | Ki [1] | Ki [2] | IC50 [3] | IC50 [4]
1 | NNC(=O)COP(=O)(O)O [PHOSPHORIC ACID MONOHYDRAZINOCARBONYLMETHYL ESTER] | 111 µM | 340 nM | – | –
2 | N/C(COP(=O)(O)O)=N/O | 4.5 µM | 2300 nM | – | –
3 | O=C(CCP(=O)(O)O)NO | 159 µM | 145000 nM | – | –
4 | NNC(=O)CCP(=O)(O)O | – | – | 27 mM | 3.63 mM
5 | O=C(COP(=O)(O)O)NO [PHOSPHOGLYCOLOHYDROXAMATE] | 3 µM | 10 nM | – | –
6 | N/C(CCP(=O)(O)O)=N\O | – | – | 9.6 mM | 3.42 mM
